In ChEMBL document CHEMBL3580660, “Synthesis and Biological Evaluation of Novel Olean-28,13β-lactams as Potential Antiprostate Cancer Agents” (J Med Chem, 2015):
Calls of active or inactive are those of the source. The rule behind the calls is not given here.

Key:
[1] = Acute toxicity in ICR mouse assessed as survival at 640 mg/kg, oral gavage on day 14; assay type: organism-based; conditions: in vivo
Method in brief: (§1)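 ICR mice of both sexes, 7 weeks old, held under SPF conditions. Each got one gavage dose (800, 640, 512, 409.6 or 327.8 mg/kg) or vehicle, n = 8 per group. Deaths were recorded at 1 h, 4 h, 3 d and 4–14 d. Behaviour, water and food intake, body weight and activity were followed to day 14. LD50 given with 95% confidence limits.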

DU-145 [2] = assay: Induction of apoptosis in human DU145 cells assessed as chromatin condensation and fragmentation at 0.08 to 0.32 uM after 24 hrs by Hoechst staining-based fluorescence microscopy; assay type: functional, cell-based
Method in brief: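 DU-145 cells exposed 24 h to compound or vehicle (0.1% DMSO), fixed in methanol 30 min, stained with 1 mg/mL Hoechst 33258, and scored under fluorescence microscope for chromatin condensation and nuclear fragmentation; three separate experiments.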

[3] = molecular target: Serine/threonine-protein kinase mTOR (Homo sapiens) (UniProt P42345); assay: Reduction in phosphorylated mTOR protein expression in human DU145 cells at 0.08 to 0.32 uM after 24 hrs by Western blot analysis; assay type: functional, cell-based; conditions: DU-145
Method in brief: (§2)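 DU-145 cells (5 × 10^5/well) in 10% FCS Ham's F-12K overnight, treated in duplicate with compound or vehicle 24 h; lysed (Tris pH 8, EGTA, NaCl, NP-40, Triton X-100), protein by BCA. Blots blocked in 5% milk, probed for AKT, p-AKT Ser473, mTOR, p-mTOR Ser2448, Bax, Bcl-2, β-actin; ECL detection, densitometry relative to control; three separate experiments.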

[4] = Apparent permeability across apical to basolateral side in human Caco2 cells at 0.5 uM measured after 30 mins by LC-MS/MS analysis; assay type: ADME, cell-based; conditions: Caco-2
Method in brief: (§3)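 Caco2 monolayers (passages 20−40) grown 21 days at 37 °C, 5% CO2; integrity checked by TEER. Test drug 0.5 μM applied in triplicate, apical pH 6.8, basolateral pH 7.4, 37 °C for 30 min, A→B and B→A. Donor and receiver sampled, concentration by LC−MS/MS; Papp calculated; efflux ratio = Papp B→A / Papp A→B.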

[5] = Apparent permeability across basolateral to apical side in human Caco2 cells at 0.5 uM measured after 30 mins by LC-MS/MS analysis; assay type: ADME, cell-based; conditions: Caco-2; method in brief: as §3
Mus musculus [6] = assay: Acute toxicity in ICR mouse assessed as mortality at 640 mg/kg, oral gavage after 4 to 14 days; assay type: organism-based; conditions: in vivo; method in brief: as §1
DU-145 [7] = assay: Induction of cell cycle arrest in human DU145 cells assessed as cells accumulation at S phase at 0.08 uM after 24 hrs by propidium iodide staining-based flow cytometry (reference value: 24%); assay type: functional
DU-145 [8] = assay: Induction of cell cycle arrest in human DU145 cells assessed as cells accumulation at G0/G1 phase at 0.08 uM after 24 hrs by propidium iodide staining-based flow cytometry (reference value: 54%); assay type: functional
[9] = Acute toxicity in ICR mouse assessed as survival at 327.8 mg/kg, oral gavage on day 14; assay type: organism-based; conditions: in vivo; method in brief: as §1
Mus musculus [10] = assay: Acute toxicity in ICR mouse assessed as mortality at 327.8 mg/kg, oral gavage after 4 hrs; assay type: organism-based; conditions: in vivo; method in brief: as §1
[11] = Antiproliferative activity against human H460 cells after 72 hrs by CCK8 assay; assay type: functional, cell-based; conditions: NCI-H460, 72 h
Method in brief: (§4)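 CCK-8 assay: DU-145, H460, Bxpc-3, BEL-7404 and nontumor WPMY-1 cells seeded at 5 × 10^3 cells/well in 10% FCS DMEM overnight, then exposed in triplicate to 0.041−10 μM for 72 h. CCK-8 added for final 30 min, absorbance 450 nm; inhibition relative to medium-only controls after background subtraction; IC50 as concentration giving 50% inhibition.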

DU-145 [12] = assay: Effect on Akt protein expression in human DU145 cells at 0.08 to 0.32 uM after 24 hrs by Western blot analysis; assay type: functional, cell-based; method in brief: as §2
[13] = Antiproliferative activity against human Bel7404 cells after 72 hrs by CCK8 assay; assay type: functional, cell-based; conditions: BEL-7404, 72 h; method in brief: as §4
Mus musculus [14] = assay: Toxicity in human DU145 cells xenografted in BALB/c mouse assessed as change in body weight at 8.5 mg/kg, oral gavage for 21 days relative to vehicle treated control; assay type: organism-based, DU-145; conditions: in vivo, 504 h
Method in brief: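 Male BALB/c nude mice (6−8 weeks, 18−22 g) implanted subcutaneously on right axillary flank with 2 × 10^6 DU-145 cells in 0.1 mL saline. At 100 ± 30 mm3 tumors, randomized (n = 5/group) to daily gavage for 21 days; vehicle DMSO/Cremphor EL/PBS 1:1:8. Tumor volume every 3 days; tumors excised and weighed at end; TGI from mean tumor weights vs vehicle; body weight tracked.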

Mus musculus [15] = assay: Acute toxicity in ICR mouse assessed as mortality at 327.8 mg/kg, oral gavage after 1 hr; assay type: organism-based; conditions: in vivo; method in brief: as §1
[16] = molecular target: Serine/threonine-protein kinase mTOR (Homo sapiens) (UniProt P42345); assay: Effect on mTOR protein expression in human DU145 cells at 0.08 to 0.32 uM after 24 hrs by Western blot analysis; assay type: functional, cell-based; conditions: DU-145; method in brief: as §2
[17] = Acute toxicity in ICR mouse assessed as survival at 512 mg/kg, oral gavage on day 14; assay type: organism-based; conditions: in vivo; method in brief: as §1
Mus musculus [18] = assay: Acute toxicity in ICR mouse assessed as mortality at 640 mg/kg, oral gavage after 4 hrs; assay type: organism-based; conditions: in vivo; method in brief: as §1
Mus musculus [19] = assay: Acute toxicity in ICR mouse assessed as mortality at 512 mg/kg, oral gavage after 4 to 14 days; assay type: organism-based; conditions: in vivo; method in brief: as §1
Mus musculus [20] = assay: Acute toxicity in ICR mouse assessed as total mortality at […] mg/kg, oral gavage up to 14 days; assay type: organism-based; conditions: in vivo, 336 h; method in brief: as §1
DU-145 [21] = assay: Induction of apoptosis in human DU145 cells assessed as reduction in Bcl2 expression at 0.08 to 0.32 uM after 24 hrs by Western blot analysis; assay type: functional, cell-based; method in brief: as §2
Mus musculus [22] = assay: Acute toxicity in ICR mouse assessed as mortality at 327.8 mg/kg, oral gavage after 3 days; assay type: organism-based; conditions: in vivo, 72 h; method in brief: as §1
Cytochrome P450 3A4 = Cytochrome P450 3A4 (Homo sapiens, UniProt P08684); assay: Inhibition of CYP3A4 in human liver microsomes using midazolam as substrate after 1 hr by LC-MS/MS analysis
Sequence of Cytochrome P450 3A4 (P08684 whole entry): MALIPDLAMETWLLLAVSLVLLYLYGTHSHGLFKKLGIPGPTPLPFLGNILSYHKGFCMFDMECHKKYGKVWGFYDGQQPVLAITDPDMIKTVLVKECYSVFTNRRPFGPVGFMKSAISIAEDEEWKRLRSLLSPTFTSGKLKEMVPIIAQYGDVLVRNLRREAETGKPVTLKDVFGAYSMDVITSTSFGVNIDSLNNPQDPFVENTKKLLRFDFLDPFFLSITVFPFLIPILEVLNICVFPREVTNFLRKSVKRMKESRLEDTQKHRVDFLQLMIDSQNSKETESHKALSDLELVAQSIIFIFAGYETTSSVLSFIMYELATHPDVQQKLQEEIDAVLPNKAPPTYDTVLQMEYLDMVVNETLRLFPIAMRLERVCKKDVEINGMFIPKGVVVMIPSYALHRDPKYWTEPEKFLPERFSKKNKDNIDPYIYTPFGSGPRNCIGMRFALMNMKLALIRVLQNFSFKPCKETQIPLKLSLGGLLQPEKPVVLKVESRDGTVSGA

[23] = Stability in rat plasma assessed as compound remaining after 1 hr by LC-MS/MS analysis; assay type: ADME, cell-free; conditions: read-out: Stability
Method in brief: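 Compound at 50 ng/mL incubated in pooled heparinized rat plasma, 37 °C, 60 min. Proteins precipitated with 5 volumes cold acetonitrile containing internal standard; remaining compound measured by LC−MS/MS and expressed as percent remaining; mean ± SD.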

DU-145 [24] = assay: Induction of cell cycle arrest in human DU145 cells assessed as cells accumulation at G0/G1 phase at 0.16 uM after 24 hrs by propidium iodide staining-based flow cytometry (reference value: 54%); assay type: functional
Mus musculus [25] = assay: Acute toxicity in ICR mouse assessed as mortality at 409.6 mg/kg, oral gavage after 4 to 14 days; assay type: organism-based; conditions: in vivo; method in brief: as §1
Mus musculus [26] = assay: Acute toxicity in ICR mouse assessed as mortality at 640 mg/kg, oral gavage after 1 hr; assay type: organism-based; conditions: in vivo; method in brief: as §1

CC1(C)CC[C@]23CC[C@@]4(C)[C@]5(C)CC[C@H]6C(C)(C)C(=O)C(C#N)=C[C@]6(C)C5=CC(=O)[C@@]4([C@@H]2C1)N(C1CCCCC1)C3=O
survival at 14 day [1]: 25% | Activity (DU-145 [2]): Active | inhibition [3]: Active | Papp A→B at 0.5 h, 0.5 µM [4]: 0.045 ×10⁻⁶ cm/s | Papp B→A at 0.5 h, 0.5 µM [5]: 0.059 ×10⁻⁶ cm/s | Activity (Mus musculus [6]): Non-toxic | Activity (DU-145 [7]): 25% | Activity (DU-145 [8]): 56% | survival at 14 day [9]: 100% | Activity (Mus musculus [10]): Non-toxic | IC50 [11]: 380 nM | Activity (DU-145 [12]): inactive | IC50 [13]: 460 nM | Activity (Mus musculus [14]): Non-toxic | Activity (Mus musculus [15]): Non-toxic | Activity [16]: inactive | survival at 14 day [17]: 63% | Activity (Mus musculus [18]): Non-toxic | Activity (Mus musculus [19]): Non-toxic | Activity (Mus musculus [20]): Toxic | inhibition (DU-145 [21]): Active | Activity (Mus musculus [22]): Non-toxic | IC50 (Cytochrome P450 3A4): 932 nM | remaining at 1 h [23]: 46% | Activity (DU-145 [24]): 68% | Activity (Mus musculus [25]): Non-toxic | Activity (Mus musculus [26]): Non-toxic
